From ChEMBL document CHEMBL1275303, “Synthesis and antimicrobial activity of 2-substituted [4-(1,3,4-oxadiazol-2-yl methyl)] phthalazin-1(2H)-one derivatives” (2010)

Legend:
[1] = system: Chrysosporium keratinophilum; test: Antimicrobial activity against Chrysosporium keratinophilum at 50 ug/mL after 72 hrs by well plate method; assay type: functional; conditions: read-out: IZ
How it was run: (§1)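 Antifungal well-plate assay on Sabouraud dextrose agar using a 72 h old broth culture of the fungal strain. Wells were filled with compound dissolved in DMSO (100 or 50), and the zone of inhibition around each well was measured. […] served as reference.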

Aspergillus flavus [2] = test: Antimicrobial activity against Aspergillus flavus at 50 ug/mL after 72 hrs by well plate method; assay type: functional; conditions: read-out: IZ
Candida albicans [3] = test: Antimicrobial activity against Candida albicans at 100 ug/mL after 72 hrs by well plate method; assay type: functional; conditions: read-out: IZ; how it was run: as §1
Bacillus subtilis [4] = test: Antimicrobial activity against Bacillus subtilis at 100 ug/mL after 24 hrs by well plate method; assay type: functional; conditions: read-out: IZ
How it was run: (§2)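 Agar well diffusion in nutrient agar. About 1 cm³ of a 24 h broth culture was placed in sterile dishes, and molten agar at 45 °C was poured over it and set. 6 mm wells were bored and filled with compound in DMSO (100 or 50). Plates were incubated 24 h at 37 °C, and the inhibition zone was read in mm. Duplicate runs, with standard deviation; amoxicillin as reference.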

Salmonella typhi [5] = test: Antimicrobial activity against Salmonella typhi at 100 ug/mL after 24 hrs by well plate method; assay type: functional, Salmonella enterica subsp. enterica serovar Typhi; conditions: Salmonella enterica, read-out: IZ
How it was run: (§3)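 Agar well diffusion in nutrient agar: about 1 cm³ of a 24 h broth culture placed in a sterile dish, molten agar at 45 °C poured over it and allowed to set. 6 mm holes cut with a sterile cork borer and filled with compound solution in DMSO. Incubated 24 h at 37 °C; inhibition zone diameter read in mm. Run in duplicate, standard deviation calculated.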

Aspergillus flavus [6] = test: Antimicrobial activity against Aspergillus flavus at 100 ug/mL after 72 hrs by well plate method; assay type: functional; conditions: read-out: IZ
Nannizzia gypsea [7] = test: Antimicrobial activity against Microsporum gypseum at 100 ug/mL after 72 hrs by well plate method; assay type: functional; conditions: read-out: IZ; how it was run: as §1
[8] = system: Chrysosporium keratinophilum; test: Antimicrobial activity against Chrysosporium keratinophilum at 100 ug/mL after 72 hrs by well plate method; assay type: functional; conditions: read-out: IZ; how it was run: as §1
Nannizzia gypsea [9] = test: Antimicrobial activity against Microsporum gypseum at 50 ug/mL after 72 hrs by well plate method; assay type: functional; conditions: read-out: IZ; how it was run: as §1
Staphylococcus aureus [10] = test: Antimicrobial activity against Staphylococcus aureus at 100 ug/mL after 24 hrs by well plate method; assay type: functional; conditions: read-out: IZ; how it was run: as §2
Staphylococcus aureus [11] = test: Antimicrobial activity against Staphylococcus aureus at 50 ug/mL after 24 hrs by well plate method; assay type: functional; conditions: read-out: IZ; how it was run: as §2
Escherichia coli [12] = test: Antimicrobial activity against Escherichia coli at 100 ug/mL after 24 hrs by well plate method; assay type: functional; conditions: read-out: IZ; how it was run: as §2
Candida albicans [13] = test: Antimicrobial activity against Candida albicans at 50 ug/mL after 72 hrs by well plate method; assay type: functional; conditions: read-out: IZ; how it was run: as §1
Bacillus subtilis [14] = test: Antimicrobial activity against Bacillus subtilis at 50 ug/mL after 24 hrs by well plate method; assay type: functional; conditions: read-out: IZ; how it was run: as §2
Escherichia coli [15] = test: Antimicrobial activity against Escherichia coli at 50 ug/mL after 24 hrs by well plate method; assay type: functional; conditions: read-out: IZ; how it was run: as §2
Salmonella typhi [16] = test: Antimicrobial activity against Salmonella typhi at 50 ug/mL after 24 hrs by well plate method; assay type: functional, Salmonella enterica subsp. enterica serovar Typhi; conditions: Salmonella enterica, read-out: IZ; how it was run: as §3

Row | Structure (SMILES) | zone of inhibition at 50 µg/mL [1] [mm] | zone of inhibition at 50 µg/mL (Aspergillus flavus [2]) [mm] | zone of inhibition at 100 µg/mL (Candida albicans [3]) [mm] | zone of inhibition at 100 µg/mL (Bacillus subtilis [4]) [mm] | zone of inhibition at 100 µg/mL (Salmonella typhi [5]) [mm] | zone of inhibition at 100 µg/mL (Aspergillus flavus [6]) [mm] | zone of inhibition at 100 µg/mL (Nannizzia gypsea [7]) [mm] | zone of inhibition at 100 µg/mL [8] [mm] | zone of inhibition at 50 µg/mL (Nannizzia gypsea [9]) [mm] | zone of inhibition at 100 µg/mL (Staphylococcus aureus [10]) [mm] | zone of inhibition at 50 µg/mL (Staphylococcus aureus [11]) [mm] | zone of inhibition at 100 µg/mL (Escherichia coli [12]) [mm] | zone of inhibition at 50 µg/mL (Candida albicans [13]) [mm] | zone of inhibition at 50 µg/mL (Bacillus subtilis [14]) [mm] | zone of inhibition at 50 µg/mL (Escherichia coli [15]) [mm] | zone of inhibition at 50 µg/mL (Salmonella typhi [16]) [mm]
1 | O=c1c2ccccc2c(Cc2nnc(-c3ccsc3)o2)nn1Cc1cnc(Cl)s1 | 5.5 | 3.5 | 8.5 | 8 | 12 | 8.5 | 9.5 | 11.5 | 6.5 | 10 | 7 | 16 | 4.5 | 4 | 10 | 7
2 | O=c1c2ccccc2c(Cc2nnc(C3CC3)o2)nn1Cc1cnc(Cl)s1 | 0.5 | 3.5 | 5.5 | 5.5 | 7.5 | 6 | 7 | 3.5 | 4.5 | 4.5 | 2 | 11.5 | 3.5 | 2 | 9 | 4
3 | O=c1c2ccccc2c(Cc2nnc(-c3ccc(F)cc3)o2)nn1Cc1cnc(Cl)s1 | 0 | 2 | 5.5 | 4.5 | 9 | 5 | 8.5 | 2.5 | 4 | 9 | 5 | 9 | 2.5 | 2 | 5 | 5
4 | O=c1c2ccccc2c(Cc2nnc(-c3ccc(Cl)cc3)o2)nn1Cc1cnc(Cl)s1 | 2 | 2.5 | 6.5 | 5.5 | 9.5 | 5 | 4 | 4.5 | 1 | 10 | 7 | 9 | 3 | 3 | 5 | 5
5 | Cc1ccccc1-c1nnc(Cc2nn(Cc3cnc(Cl)s3)c(=O)c3ccccc23)o1 | 0 | 1 | 3.5 | 5 | 5 | 2 | 3 | 3.5 | 1 | 2 | 0 | 6 | 0 | 2 | 6 | 3
